Source: ChEMBL document CHEMBL1144183, “Synthesis and biological affinity of new imidazo- and indol-arylpiperazine derivatives: further validation of a pharmacophore model for alpha(1)-adrenoceptor antagonists” (Bioorg Med Chem Lett, 2008)

Key:
[1] = Displacement of [3H]rauwolscine from alpha2 adrenoceptor in rat cortex membrane; assay type: cell membranes
Method in brief: (§1)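 Competitive radioligand binding on rat cerebral cortex membranes. IC50 was converted to Ki by Cheng–Prusoff, Ki = IC50/(1+[L]/Kd). Ki is the mean of three separate experiments, each run in triplicate.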

[2] = Displacement of [3H]prazosin from alpha1 adrenoceptor in rat cortex membrane; assay type: cell membranes; method in brief: as §1
[3] = target: T1, 5-hydroxytryptamine receptor 1A (Rattus norvegicus, UniProt P19327); assay: Displacement of [3H]8-OH-DPAT from 5HT1A receptor in rat cortex membrane; assay type: cell membranes; method in brief: as §1
T1 sequence (P19327 whole entry): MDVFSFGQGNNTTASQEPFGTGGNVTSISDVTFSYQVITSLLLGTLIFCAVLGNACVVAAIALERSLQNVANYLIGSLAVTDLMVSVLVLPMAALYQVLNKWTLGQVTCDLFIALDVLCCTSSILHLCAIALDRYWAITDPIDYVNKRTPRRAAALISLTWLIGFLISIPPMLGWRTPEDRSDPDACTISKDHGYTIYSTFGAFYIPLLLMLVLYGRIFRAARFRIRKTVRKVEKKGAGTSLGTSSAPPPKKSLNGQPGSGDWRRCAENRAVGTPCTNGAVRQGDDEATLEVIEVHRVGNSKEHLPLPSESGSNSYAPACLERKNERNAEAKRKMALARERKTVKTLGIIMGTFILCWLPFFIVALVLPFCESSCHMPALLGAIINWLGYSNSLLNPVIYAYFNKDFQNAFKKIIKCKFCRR

[4] = target: T2, Sodium-dependent serotonin transporter (Homo sapiens, UniProt P31645); assay type: cell membranes
Target sequence in this assay (P31645 whole entry): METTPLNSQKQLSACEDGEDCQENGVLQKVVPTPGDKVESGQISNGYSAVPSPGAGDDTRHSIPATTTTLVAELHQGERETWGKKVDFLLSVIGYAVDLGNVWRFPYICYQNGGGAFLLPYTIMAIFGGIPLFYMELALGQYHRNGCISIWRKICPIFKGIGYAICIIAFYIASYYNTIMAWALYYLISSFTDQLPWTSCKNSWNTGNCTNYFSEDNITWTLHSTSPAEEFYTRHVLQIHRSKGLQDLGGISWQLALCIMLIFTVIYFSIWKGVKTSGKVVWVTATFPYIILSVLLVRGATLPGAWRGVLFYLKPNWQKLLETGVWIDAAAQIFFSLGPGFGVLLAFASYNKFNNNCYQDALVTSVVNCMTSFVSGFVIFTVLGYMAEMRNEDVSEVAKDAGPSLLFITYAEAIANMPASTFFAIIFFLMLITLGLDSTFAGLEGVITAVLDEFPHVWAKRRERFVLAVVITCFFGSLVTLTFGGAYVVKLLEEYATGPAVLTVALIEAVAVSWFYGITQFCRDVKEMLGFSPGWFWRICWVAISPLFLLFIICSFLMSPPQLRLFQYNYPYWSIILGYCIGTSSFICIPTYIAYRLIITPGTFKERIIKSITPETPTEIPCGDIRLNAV

Rattus norvegicus [5] = species: Rattus norvegicus; assay: Ratio of Ki for alpha2 adrenoceptor in rat cortex membrane to Ki for alpha1 adrenoceptor in rat cortex membrane; assay type: cell membranes
Rattus norvegicus [6] = species: Rattus norvegicus; assay: Ratio of Ki for 5HT1A receptor in rat cortex membrane to Ki for alpha1 adrenoceptor in rat cortex membrane; assay type: cell membranes
[7] = target: T2, Sodium-dependent serotonin transporter; assay: Displacement of [3H]paroxetine from SERT in human platelet membrane at 10 uM; assay type: cell membranes
Method in brief: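 Compounds were tested at 10 µM, with percent displacement recorded. Where obtainable, Ki was derived from IC50 by Cheng–Prusoff. Assays were run in triplicate.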
Target sequence in this assay (P31645 whole entry, looked up): as the sequence (P31645 whole entry) above

[8] = target: 5-hydroxytryptamine receptor 2A (Homo sapiens, UniProt P28223); assay: Displacement of [3H]ketanserine from 5HT2A receptor
Chain of 5-hydroxytryptamine receptor 2A (P28223 whole entry): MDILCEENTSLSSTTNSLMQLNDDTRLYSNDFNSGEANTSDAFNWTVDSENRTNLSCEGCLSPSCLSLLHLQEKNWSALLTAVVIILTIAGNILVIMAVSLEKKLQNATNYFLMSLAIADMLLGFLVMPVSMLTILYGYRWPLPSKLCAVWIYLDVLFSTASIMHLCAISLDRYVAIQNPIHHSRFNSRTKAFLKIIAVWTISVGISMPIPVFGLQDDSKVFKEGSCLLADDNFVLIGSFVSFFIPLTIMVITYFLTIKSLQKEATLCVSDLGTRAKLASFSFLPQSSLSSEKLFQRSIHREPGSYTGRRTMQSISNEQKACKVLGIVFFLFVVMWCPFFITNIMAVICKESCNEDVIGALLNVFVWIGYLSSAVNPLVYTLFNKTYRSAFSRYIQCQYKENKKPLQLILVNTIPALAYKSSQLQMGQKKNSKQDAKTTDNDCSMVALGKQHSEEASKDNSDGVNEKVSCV

Row | Ki [1] [nM] | Ki [2] [nM] | Ki [3] [nM] | Ki [4] [nM] | Ratio Ki (Rattus norvegicus [5]) | Ratio Ki (Rattus norvegicus [6]) | Activity [7] [%] | Ki [8] [nM] | Compound
1 | 4 |  |  |  |  |  |  |  | COC(=O)[C@H]1[C@H]2C[C@H]3c4[nH]c5ccccc5c4CCN3C[C@H]2CC[C@@H]1O [RAUWOLSCINE]
2 | 70.1 | 1.1 | 27.7 | 639 | 62.6 | 24.7 |  |  | CCOc1ccccc1N1CCN(CCCCn2nc(-n3ccc4ccccc43)ccc2=O)CC1
3 | 725 | 19 | 210 | > 10000 | 38.1 | 11.1 | 25 |  | O=c1ccc(-n2ccc3ccccc32)nn1CCCCN1CCN(c2ncccn2)CC1
4 | 1900 | 2190 | 318 | > 10000 | 0.86 | 0.14 | 3 |  | COc1ccccc1N1CCN(C(=O)CCCn2nc(-n3ccnc3)ccc2=O)CC1
5 | 1550 | 710 | 890 | > 10000 | 2.2 | 1.25 | 5 |  | O=c1ccc(-n2ccnc2)nn1CCCCN1CCN(c2ncccn2)CC1
6 | 2970 | 688 | 2070 | 3460 | 4.3 | 3 |  |  | COc1ccccc1N1CCN(CCNC(=O)Cn2nc(-n3ccnc3)ccc2=O)CC1
7 |  | 0.24 |  |  |  |  |  |  | COc1cc2nc(N3CCN(C(=O)c4ccco4)CC3)nc(N)c2cc1OC [PRAZOSIN]
8 | 1340 | 897 | 1560 | > 10000 | 1.49 | 1.73 | 2 |  | CC(C)Oc1ccccc1N1CCN(C(=O)CCCn2nc(-n3ccnc3)ccc2=O)CC1
9 | 1960 | 220 | 1910 | > 10000 | 8.89 | 8.7 |  |  | CC(C)Oc1ccccc1N1CCN(CCNC(=O)Cn2nc(-n3ccnc3)ccc2=O)CC1
10 | 656 | 118 | 13 | 230 | 5.6 |  |  | 166 | O=c1ccc(-n2ccnc2)nn1CCCCN1CCN(c2cccc(C(F)(F)F)c2)CC1
11 | 20.1 | 1.7 | 22.8 | 1040 | 12 | 13.6 |  |  | CC(C)Oc1ccccc1N1CCN(CCCCn2nc(-n3ccc4ccccc43)ccc2=O)CC1
12 | 3140 | 234 | 1150 | 5980 | 13.4 | 4.9 |  |  | CCOc1ccccc1N1CCN(CCNC(=O)Cn2nc(-n3ccnc3)ccc2=O)CC1
13 | 476 | 14 | 627 | 177 | 34 | 44.8 |  |  | O=c1ccc(-n2ccc3ccccc32)nn1CCCCN1CCN(c2ccc3c(c2)OCCO3)CC1
14 | 44 | 0.4 | 6.8 | > 10000 | 110 | 17 | 10 |  | CC(C)Oc1ccccc1N1CCN(CCCCn2nc(-n3ccnc3)ccc2=O)CC1
15 | 462 | 60 | 62 | 109 | 7.7 | 1.03 |  | 83 | O=c1ccc(-n2ccc3ccccc32)nn1CCCCN1CCN(c2cccc(C(F)(F)F)c2)CC1
16 | 1760 | 492 | 2250 | > 10000 | 3.57 | 4.57 | 11 |  | CCOc1ccccc1N1CCN(C(=O)CCCn2nc(-n3ccnc3)ccc2=O)CC1
17 | 147 | 0.8 | 14 | > 10000 | 163 | 15.5 | 15 |  | CCOc1ccccc1N1CCN(CCCCn2nc(-n3ccnc3)ccc2=O)CC1

Row | Compound | Ki [1] [nM] | Ki [2] [nM] | Ki [3] [nM] | Ki [4] [nM] | Ratio Ki (Rattus norvegicus [5]) | Ratio Ki (Rattus norvegicus [6]) | Activity [7] [%] | Ki [8] [nM]
18 | O=c1ccc(-n2ccnc2)nn1CCCCN1CCN(c2ccc3c(c2)OCCO3)CC1 | 996 | 251 | 937 | > 10000 | 3.9 | 3.73 | 26 | 
